A short description of series [1]: Stability of compound at 40 degC and 75% relative humidity assessed parent compound remaining measured after 3 months using amorphous form of sample by chromatographic method. The class given is physicochemical. The note with it: solid sample, read-out: Stabilty.
A short description of series [2]: Photostability of compound under 1.2 mil lux.h white light and 200 W.h/m2 UV light assessed parent compound remaining using amorphous form of sample by chromatographic method. It counts as physicochemical.
A short description of series [3]: Stability of compound at 60 degC and 75% relative humidity assessed parent compound remaining measured 1 week using amorphous form of sample by chromatographic method. The class given is physicochemical. The settings on record: solid sample, time 1 weeks, read-out: Stabilty.
Series [4] in a line: Half-life in rat at 0.5 mg/kg, iv or 1 mg/kg, po. The class given is ADME, organism-based. The settings on record: in vivo. In outline: (§1)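 Rat PK: single IV dose 0.5 mg/kg and oral dose 1 mg/kg, formulated in 5% DMSO:95% hydroxypropyl-β-cyclodextrin (30% w/v), dosed at 1 mL/kg IV and 4 mL/kg PO.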
In the next series the test system is MCF7. The series is described as follows: Antiproliferative activity against human MCF7 cells harboring Y537S mutant assessed as reduction in cell viability incubated for 4 to 6 days by SYTOX Green dye based fluorescence assay. It counts as functional.
The nature of series [5]: Chemical stability of compound assessed as drug degradation in buffer at pH 10 stored at 22 to 60 degreeC measured after 5 days. It counts as physicochemical. The settings on record: pH 10, 120 h, time 5 day.
Series [6] in a line: In vivo antagonist activity at ERalpha in human MCF7 cells xenografted CB17 SCID mouse assessed as decrease in PR expression level at 50 mg/kg, po administered daily via oral gavage for 21 days measured 24 hrs post last dose by Western blot analysis relative to control. It counts as functional. The settings on record: time 21 day. More on the design: scale not given: the % may be the effect or the level left. (In general: In xenograft studies the graft and the host belong to different species.)

Series [7] can be described thus: Stability of compound at 60 degC and ambient dry condition assessed parent compound remaining measured 2 weeks using amorphous form of sample by chromatographic method. It counts as physicochemical. The note with it: solid sample, read-out: Stabilty.
Series [8] in a line: Stability of compound at 40 degC and 75% relative humidity assessed parent compound remaining measured after 3 months using crystalline form of sample by chromatographic method. The class given is physicochemical. The settings on record: solid sample, read-out: Stabilty.
Series [9] has as its target T1, Estrogen receptor (Homo sapiens) (UniProt P03372).
T1 sequence (whole entry): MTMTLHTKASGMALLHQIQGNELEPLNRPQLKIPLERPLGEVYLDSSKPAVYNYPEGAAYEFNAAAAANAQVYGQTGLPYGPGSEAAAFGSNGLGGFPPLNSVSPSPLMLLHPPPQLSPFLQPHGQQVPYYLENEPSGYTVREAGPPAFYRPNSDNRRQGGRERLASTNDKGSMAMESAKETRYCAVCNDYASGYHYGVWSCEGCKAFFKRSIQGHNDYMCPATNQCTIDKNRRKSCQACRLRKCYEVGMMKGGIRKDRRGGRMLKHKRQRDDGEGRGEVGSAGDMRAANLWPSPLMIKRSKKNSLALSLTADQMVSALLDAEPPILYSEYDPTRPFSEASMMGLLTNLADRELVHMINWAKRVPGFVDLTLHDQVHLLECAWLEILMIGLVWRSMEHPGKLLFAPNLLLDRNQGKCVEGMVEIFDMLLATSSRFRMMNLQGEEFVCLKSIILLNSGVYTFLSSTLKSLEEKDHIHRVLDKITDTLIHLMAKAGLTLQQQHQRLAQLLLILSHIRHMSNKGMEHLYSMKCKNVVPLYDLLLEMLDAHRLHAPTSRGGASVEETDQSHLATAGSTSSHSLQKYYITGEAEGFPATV
The series is described as follows: Induction of ERalpha degradation in human MCF7 cells assessed as maximum degradation incubated for 18 to 24 hrs by Alexa fluor 488/Hoechst staining based immunofluorescence imaging analysis relative to fulvestrant. The class given is cell-based. The settings on record: time lower […], time upper […].

The nature of series [10]: Oral bioavailability in rat at 1 mg/kg. The settings on record: in vivo. It counts as ADME, organism-based. In outline:
as §1

Series [11] in a line: Clearance in rat at 0.5 mg/kg, iv or 1 mg/kg, po. It counts as ADME, organism-based. The settings on record: in vivo. The procedure, abridged: as §1
Series [12] in a line: Oral bioavailability in mouse at 5 mg/kg. It counts as ADME, organism-based. The note with it: in vivo.
The next series deals with Histamine H3 receptor (Homo sapiens, UniProt Q9Y5N1). The series is described as follows: Antagonist activity at human histamine H3 receptor expressed in CHO-K1 cells after 10 mins by HTRF assay. It counts as cell-based.
A short description of series [13]: Antitumor activity against human […] cells xenografted in CB17 SCID mouse assessed as tumor growth inhibition at 50 mg/kg, po administered daily via oral gavage for 21 days relative to control. Further details: scale not given: the % may be the effect or the level left. It counts as functional, MCF7. The note with it: time 21 day.
Series [14] is described as follows: Chemical stability of compound assessed as drug degradation in buffer at pH 1 stored at 22 to 60 degreeC measured after 5 days. The note with it: pH 1, 120 h, time 5 day. The class given is physicochemical.

pIC50: −log10 of the molar value.

Sequence of Histamine H3 receptor (Q9Y5N1 whole entry): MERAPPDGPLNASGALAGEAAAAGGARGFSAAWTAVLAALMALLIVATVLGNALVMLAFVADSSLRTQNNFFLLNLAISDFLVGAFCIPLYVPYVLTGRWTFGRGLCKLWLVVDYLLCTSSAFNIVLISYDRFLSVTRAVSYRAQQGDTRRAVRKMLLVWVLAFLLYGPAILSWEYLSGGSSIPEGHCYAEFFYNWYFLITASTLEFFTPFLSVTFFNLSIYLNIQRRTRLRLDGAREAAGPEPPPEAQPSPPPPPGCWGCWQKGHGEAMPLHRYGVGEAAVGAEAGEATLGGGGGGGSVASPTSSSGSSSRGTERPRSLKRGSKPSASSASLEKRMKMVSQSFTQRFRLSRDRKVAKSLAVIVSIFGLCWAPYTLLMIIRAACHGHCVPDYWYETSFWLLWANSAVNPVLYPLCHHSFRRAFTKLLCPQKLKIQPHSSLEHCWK

As usually defined, the half-life is the time in which the quantity being followed falls by half. One may read the pIC50 as the negative decadic logarithm of the IC50, by convention in mol/L. By Emax is commonly meant the size of the effect at its maximum, as opposed to the concentration needed. By bioavailability is commonly meant the share of a dose that reaches the circulation, judged against a reference dose that is usually intravenous. For `C[C@@H]1Cc2c(ccc3[nH]ncc23)[C@@H](c2ccc(NC3CN(CCCF)C3)cn2)N1CC(F)(F)F` [CAMIZESTRANT], the remaining at 2190 h in [1] came out at 90.5%; in series [8] it was 99.3%. Besides, the results for the Stabilty in [2], in series [5] and in series [14] were 78.9%, “Unstable” and “Unstable”, respectively. Besides, the remaining at 168 h in series [3] came out at 82.4%. In [4], this compound gave a half-life of 180 min. Besides, the pIC50 in the series with MCF7 is 7.60; on Histamine H3 receptor, 6.48. Moreover, the Activity in [6] is recorded as 6.3%; in [13], 53%. For the same compound, the remaining at 336 h in series [7] worked out at 98.4%. Moreover, in [9], the Emax amounted to 99%. In addition, the bioavailability stood at 19% in [10] and 16% in series [12]. The clearance in [11] turned out to be 73 mL/min/kg.

Source of the values: ChEMBL document CHEMBL4673245, “Discovery of AZD9833, a Potent and Orally Bioavailable Selective Estrogen Receptor Degrader and Antagonist” (J Med Chem, 2020).
